Measured values reported in ChEMBL document CHEMBL5696442, “Discovery of type II inhibitors of TGFβ-activated kinase 1 (TAK1) and mitogen-activated protein kinase kinase kinase kinase 2 (MAP4K2)” (J Med Chem, 2015).

What was measured:
[1] = target: Cyclin-dependent kinase 11B (Homo sapiens) (UniProt P21127); experiment: Inhibition of CDK11 Lys2 labeling site in human A-375 cells at 5 uM by KiNativ Profiling analysis relative to control; format: cell-based
Procedure, shortened: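 Live A375 melanoma cells were treated with compound at 5 or 0.5 μM. The cells were then lysed, and the lysates were labeled with a lysine-reactive ATP or ADP-biotin acyl probe (KiNativ). Inhibition is the compound's protection of each kinase labeling-site peptide from probe labeling, relative to untreated control.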

[2] = target: Epidermal growth factor receptor (Homo sapiens) (UniProt P00533); experiment: Inhibition of EGFR Lys1 labeling site in human A-375 cells at 0.5 uM by KiNativ Profiling analysis relative to control; format: cell-based
Procedure, shortened: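 Live A375 melanoma cells were treated with compound at 0.5 or 5 μM, then lysed. Lysates were labeled with a lysine-reactive ATP or ADP-biotin probe. The read-out was protection of each kinase probe-labeling site from labeling, relative to control.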

[3] = target: Cyclin-dependent kinase 18 (Homo sapiens) (UniProt Q07002); experiment: Inhibition of PCTAIRE3 Lys1 labeling site harbouring SKLTENLVALKEIRLEHEEGAPCTAIR in human A-375 cells at 5 uM by KiNativ Profiling analysis relative to control; format: cell-based
Procedure, shortened: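 Live A375 melanoma cells were treated with compound at 5 or 0.5 μM, then lysed. Lysates were labeled with a lysine-reactive ATP or ADP-biotin probe. Read-out was the compound's protection of kinase labeling sites from probe labeling (KiNativ).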

[4] = target: Serine/threonine-protein kinase 26 (Homo sapiens) (UniProt Q9P289); experiment: Inhibition of MST4 Lys1 labeling site in human A-375 cells at 0.5 uM by KiNativ Profiling analysis relative to control; format: cell-based
[5] = target: Serine/threonine-protein kinase WNK2 (Homo sapiens) (UniProt Q9Y3S1); experiment: Inhibition of Wnk2 ATP Loop labeling site in human A-375 cells at 0.05 uM by KiNativ Profiling analysis relative to control; format: cell-based
[6] = target: T1, Serine/threonine-protein kinase NLK (Homo sapiens) (UniProt Q9UBE8); experiment: Inhibition of NLK Lys2 labeling site in human A-375 cells at 0.05 uM by KiNativ Profiling analysis relative to control; format: cell-based
T1 sequence (whole entry): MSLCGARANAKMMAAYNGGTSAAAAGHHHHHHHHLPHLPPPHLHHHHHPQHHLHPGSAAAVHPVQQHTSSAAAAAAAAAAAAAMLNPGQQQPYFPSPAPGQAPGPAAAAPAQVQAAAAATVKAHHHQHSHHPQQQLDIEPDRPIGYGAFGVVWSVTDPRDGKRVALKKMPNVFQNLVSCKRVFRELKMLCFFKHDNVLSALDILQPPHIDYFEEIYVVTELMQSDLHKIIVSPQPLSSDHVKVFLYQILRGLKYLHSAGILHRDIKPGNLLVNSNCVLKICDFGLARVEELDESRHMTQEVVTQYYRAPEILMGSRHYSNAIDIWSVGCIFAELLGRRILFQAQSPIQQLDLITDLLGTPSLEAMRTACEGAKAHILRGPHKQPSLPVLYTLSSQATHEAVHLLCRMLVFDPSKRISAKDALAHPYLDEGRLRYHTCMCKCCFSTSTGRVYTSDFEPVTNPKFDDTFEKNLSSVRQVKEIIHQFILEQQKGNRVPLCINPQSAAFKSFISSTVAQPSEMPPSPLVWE

[7] = target: Serine/threonine-protein kinase 25 (Homo sapiens) (UniProt O00506); experiment: Inhibition of YSK1 Lys2 labeling site in human A-375 cells at 0.05 uM by KiNativ Profiling analysis relative to control; format: cell-based
[8] = target: Serine/threonine-protein kinase MRCK beta (Homo sapiens) (UniProt Q9Y5S2); experiment: Inhibition of MRCKb in human A-375 cells at 0.05 uM by KiNativ Profiling analysis relative to control; format: cell-based
[9] = target: MAP/microtubule affinity-regulating kinase 3 (Homo sapiens) (UniProt P27448); experiment: Inhibition of MARK3 Lys2 labeling site in human A-375 cells at 0.05 uM by KiNativ Profiling analysis relative to control; format: cell-based
[10] = target: Tyrosine-protein kinase Lyn (Homo sapiens, UniProt P07948); experiment: Inhibition of LYN Lys1 labeling site in human A-375 cells at 5 uM by KiNativ Profiling analysis relative to control; format: cell-based
[11] = target: Calcium/calmodulin-dependent protein kinase type 1 (Homo sapiens) (UniProt Q14012); experiment: Inhibition of CaMK1alpha Lys1 labeling site harbouring LVAIKCIAK in human A-375 cells at 5 uM by KiNativ Profiling analysis relative to control; format: cell-based
Procedure, shortened: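 Intact A375 melanoma cells were treated with compound at 5 or 0.5 μM, then lysed. Lysate kinases were labeled with a lysine-reactive ATP or ADP-biotin probe (KiNativ). Inhibition is read as protection of each kinase labeling site from probe labeling.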

[12] = target: Serine/threonine-protein kinase 26 (Homo sapiens) (UniProt Q9P289); experiment: Inhibition of MST4 Lys1 labeling site in human A-375 cells at 5 uM by KiNativ Profiling analysis relative to control; format: cell-based
[13] = target: Serine/threonine-protein kinase Nek6 (Homo sapiens) (UniProt Q9HC98); experiment: Inhibition of NEK6 Lys2 labeling site in human A-375 cells at 5 uM by KiNativ Profiling analysis relative to control; format: cell-based
[14] = target: Aurora kinase B (Homo sapiens) (UniProt Q96GD4); experiment: Inhibition of AurB ATP Loop labeling site in human A-375 cells at 0.05 uM by KiNativ Profiling analysis relative to control; format: cell-based
[15] = target: T2, Phosphatidylinositol 5-phosphate 4-kinase type-2 gamma (Homo sapiens) (UniProt Q8TBX8); experiment: Inhibition of PIP4K2C ATP labeling site harbouring VKELPTLKDMDFLNK in human A-375 cells at 0.05 uM by KiNativ Profiling analysis relative to control; format: cell-based
T2 sequence (whole entry): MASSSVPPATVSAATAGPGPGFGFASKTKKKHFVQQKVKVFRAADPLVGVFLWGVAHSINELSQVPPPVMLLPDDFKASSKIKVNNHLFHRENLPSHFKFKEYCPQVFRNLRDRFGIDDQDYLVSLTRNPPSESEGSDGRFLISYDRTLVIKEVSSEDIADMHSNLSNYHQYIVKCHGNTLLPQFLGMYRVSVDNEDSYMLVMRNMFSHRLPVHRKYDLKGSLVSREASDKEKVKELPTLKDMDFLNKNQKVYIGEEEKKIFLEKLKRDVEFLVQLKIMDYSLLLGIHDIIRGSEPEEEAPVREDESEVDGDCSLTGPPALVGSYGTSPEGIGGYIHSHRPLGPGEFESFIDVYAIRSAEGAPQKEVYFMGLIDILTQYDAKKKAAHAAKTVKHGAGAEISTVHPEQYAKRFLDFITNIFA

[16] = Inhibition of p70S6K ATP Loop labeling site harbouring DLKPENIMLNHQGHVK in human A-375 cells at 0.05 uM by KiNativ Profiling analysis relative to control; conditions: condition cancer
[17] = target: Phosphatidylinositol 3-kinase catalytic subunit type 3 (Homo sapiens) (UniProt Q8NEB9); experiment: Inhibition of PIK3C3 ATP labeling site in human A-375 cells at 0.5 uM by KiNativ Profiling analysis relative to control; format: cell-based

Serine/threonine-protein kinase 26 (Homo sapiens), sequence (Q9P289 2-416 limits assumed): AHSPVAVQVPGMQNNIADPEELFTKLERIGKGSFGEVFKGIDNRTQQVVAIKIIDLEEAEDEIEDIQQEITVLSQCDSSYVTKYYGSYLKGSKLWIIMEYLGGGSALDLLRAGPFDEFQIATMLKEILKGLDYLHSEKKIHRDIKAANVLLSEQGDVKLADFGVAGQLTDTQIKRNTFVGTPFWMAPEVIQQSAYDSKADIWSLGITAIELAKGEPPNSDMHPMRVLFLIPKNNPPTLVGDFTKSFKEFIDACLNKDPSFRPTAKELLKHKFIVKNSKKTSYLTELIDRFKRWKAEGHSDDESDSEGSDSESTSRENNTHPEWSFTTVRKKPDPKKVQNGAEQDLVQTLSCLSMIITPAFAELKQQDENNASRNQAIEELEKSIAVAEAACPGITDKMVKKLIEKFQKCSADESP
Serine/threonine-protein kinase Nek6 (Homo sapiens), sequence (Q9HC98 whole entry): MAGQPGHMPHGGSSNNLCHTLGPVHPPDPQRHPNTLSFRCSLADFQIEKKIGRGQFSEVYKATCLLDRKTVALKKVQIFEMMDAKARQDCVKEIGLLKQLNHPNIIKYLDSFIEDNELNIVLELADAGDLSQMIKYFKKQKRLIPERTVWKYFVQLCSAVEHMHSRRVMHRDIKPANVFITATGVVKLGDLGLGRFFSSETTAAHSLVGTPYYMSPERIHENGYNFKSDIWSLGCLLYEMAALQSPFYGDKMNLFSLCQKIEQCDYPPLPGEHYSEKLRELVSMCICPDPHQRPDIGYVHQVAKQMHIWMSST
Calcium/calmodulin-dependent protein kinase type 1 (Homo sapiens), sequence (Q14012 whole entry, looked up): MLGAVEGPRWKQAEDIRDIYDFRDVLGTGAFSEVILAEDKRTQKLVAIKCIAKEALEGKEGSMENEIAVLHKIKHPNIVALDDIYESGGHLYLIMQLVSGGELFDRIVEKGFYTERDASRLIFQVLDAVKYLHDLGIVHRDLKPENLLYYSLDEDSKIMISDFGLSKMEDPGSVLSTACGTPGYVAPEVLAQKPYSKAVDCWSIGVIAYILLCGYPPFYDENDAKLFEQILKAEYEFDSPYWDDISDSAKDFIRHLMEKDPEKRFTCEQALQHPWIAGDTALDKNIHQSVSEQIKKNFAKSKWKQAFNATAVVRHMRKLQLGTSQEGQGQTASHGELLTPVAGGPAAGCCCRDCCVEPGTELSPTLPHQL
Tyrosine-protein kinase Lyn, sequence (P07948 2-512 limits assumed): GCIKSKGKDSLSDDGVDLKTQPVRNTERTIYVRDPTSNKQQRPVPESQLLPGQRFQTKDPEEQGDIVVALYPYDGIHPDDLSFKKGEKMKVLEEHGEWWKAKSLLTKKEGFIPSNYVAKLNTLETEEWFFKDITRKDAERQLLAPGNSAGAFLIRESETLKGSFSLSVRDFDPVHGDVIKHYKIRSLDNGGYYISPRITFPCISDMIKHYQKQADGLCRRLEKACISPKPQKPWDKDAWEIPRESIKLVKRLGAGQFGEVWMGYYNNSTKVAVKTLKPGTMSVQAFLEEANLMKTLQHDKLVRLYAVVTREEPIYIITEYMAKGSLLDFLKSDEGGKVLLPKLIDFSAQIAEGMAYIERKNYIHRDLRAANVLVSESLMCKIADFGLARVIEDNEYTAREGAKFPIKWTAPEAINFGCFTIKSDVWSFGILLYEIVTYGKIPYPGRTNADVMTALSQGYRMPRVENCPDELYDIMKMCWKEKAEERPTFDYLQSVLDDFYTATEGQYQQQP
Serine/threonine-protein kinase MRCK beta (Homo sapiens), sequence (Q9Y5S2 whole entry): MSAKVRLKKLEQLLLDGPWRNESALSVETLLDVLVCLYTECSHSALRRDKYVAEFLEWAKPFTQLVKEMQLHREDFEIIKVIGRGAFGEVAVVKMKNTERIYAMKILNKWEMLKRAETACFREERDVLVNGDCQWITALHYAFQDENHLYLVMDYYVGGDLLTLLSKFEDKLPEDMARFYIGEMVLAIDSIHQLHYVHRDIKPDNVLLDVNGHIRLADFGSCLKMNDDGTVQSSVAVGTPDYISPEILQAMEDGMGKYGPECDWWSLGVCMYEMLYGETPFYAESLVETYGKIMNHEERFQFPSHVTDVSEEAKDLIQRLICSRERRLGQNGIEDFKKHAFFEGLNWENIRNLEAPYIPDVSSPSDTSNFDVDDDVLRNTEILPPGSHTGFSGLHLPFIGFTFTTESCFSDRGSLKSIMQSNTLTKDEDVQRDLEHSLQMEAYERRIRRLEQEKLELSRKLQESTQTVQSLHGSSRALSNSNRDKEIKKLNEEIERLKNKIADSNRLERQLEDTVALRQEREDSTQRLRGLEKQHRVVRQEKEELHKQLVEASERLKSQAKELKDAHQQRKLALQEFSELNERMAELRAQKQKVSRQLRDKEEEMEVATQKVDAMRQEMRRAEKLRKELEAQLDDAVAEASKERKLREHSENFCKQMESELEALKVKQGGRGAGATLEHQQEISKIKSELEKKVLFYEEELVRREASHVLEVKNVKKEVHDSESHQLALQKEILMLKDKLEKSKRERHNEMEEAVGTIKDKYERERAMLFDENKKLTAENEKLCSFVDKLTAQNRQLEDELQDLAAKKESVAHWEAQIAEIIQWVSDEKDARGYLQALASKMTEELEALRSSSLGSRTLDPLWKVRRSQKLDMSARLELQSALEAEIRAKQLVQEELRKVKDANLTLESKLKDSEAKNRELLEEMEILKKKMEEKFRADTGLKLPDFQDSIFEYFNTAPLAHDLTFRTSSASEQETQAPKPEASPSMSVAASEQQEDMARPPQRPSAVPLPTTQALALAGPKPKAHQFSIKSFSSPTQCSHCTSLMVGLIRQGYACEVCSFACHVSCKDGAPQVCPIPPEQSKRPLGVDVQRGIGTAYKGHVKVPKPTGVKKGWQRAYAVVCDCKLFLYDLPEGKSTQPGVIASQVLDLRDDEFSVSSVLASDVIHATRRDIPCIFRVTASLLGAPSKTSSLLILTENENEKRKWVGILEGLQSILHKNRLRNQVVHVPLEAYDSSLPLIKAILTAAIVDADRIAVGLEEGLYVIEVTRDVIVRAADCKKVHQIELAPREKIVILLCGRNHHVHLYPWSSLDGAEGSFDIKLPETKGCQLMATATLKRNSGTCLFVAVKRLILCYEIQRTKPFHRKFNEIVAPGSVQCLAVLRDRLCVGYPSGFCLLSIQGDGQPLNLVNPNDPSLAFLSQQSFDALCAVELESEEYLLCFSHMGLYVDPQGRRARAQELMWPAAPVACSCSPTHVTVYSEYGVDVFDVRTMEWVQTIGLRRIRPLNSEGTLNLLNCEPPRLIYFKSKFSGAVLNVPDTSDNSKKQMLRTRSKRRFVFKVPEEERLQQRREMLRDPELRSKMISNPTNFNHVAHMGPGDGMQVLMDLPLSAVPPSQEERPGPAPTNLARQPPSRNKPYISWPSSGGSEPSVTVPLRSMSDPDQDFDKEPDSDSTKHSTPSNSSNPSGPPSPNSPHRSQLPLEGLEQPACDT
Serine/threonine-protein kinase 25 (Homo sapiens), sequence (O00506 whole entry, looked up): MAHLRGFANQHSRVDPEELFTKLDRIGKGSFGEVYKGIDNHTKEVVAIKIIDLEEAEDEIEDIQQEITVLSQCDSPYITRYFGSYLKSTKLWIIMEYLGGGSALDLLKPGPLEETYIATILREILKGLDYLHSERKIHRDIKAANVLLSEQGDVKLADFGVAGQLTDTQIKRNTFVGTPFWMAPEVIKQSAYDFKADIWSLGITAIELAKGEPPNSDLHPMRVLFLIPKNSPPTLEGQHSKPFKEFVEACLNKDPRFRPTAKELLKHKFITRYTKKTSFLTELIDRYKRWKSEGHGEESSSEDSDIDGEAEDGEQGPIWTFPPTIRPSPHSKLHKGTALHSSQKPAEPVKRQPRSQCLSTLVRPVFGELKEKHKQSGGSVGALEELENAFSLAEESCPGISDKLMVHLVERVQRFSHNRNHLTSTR
Epidermal growth factor receptor (Homo sapiens), sequence (P00533 whole entry): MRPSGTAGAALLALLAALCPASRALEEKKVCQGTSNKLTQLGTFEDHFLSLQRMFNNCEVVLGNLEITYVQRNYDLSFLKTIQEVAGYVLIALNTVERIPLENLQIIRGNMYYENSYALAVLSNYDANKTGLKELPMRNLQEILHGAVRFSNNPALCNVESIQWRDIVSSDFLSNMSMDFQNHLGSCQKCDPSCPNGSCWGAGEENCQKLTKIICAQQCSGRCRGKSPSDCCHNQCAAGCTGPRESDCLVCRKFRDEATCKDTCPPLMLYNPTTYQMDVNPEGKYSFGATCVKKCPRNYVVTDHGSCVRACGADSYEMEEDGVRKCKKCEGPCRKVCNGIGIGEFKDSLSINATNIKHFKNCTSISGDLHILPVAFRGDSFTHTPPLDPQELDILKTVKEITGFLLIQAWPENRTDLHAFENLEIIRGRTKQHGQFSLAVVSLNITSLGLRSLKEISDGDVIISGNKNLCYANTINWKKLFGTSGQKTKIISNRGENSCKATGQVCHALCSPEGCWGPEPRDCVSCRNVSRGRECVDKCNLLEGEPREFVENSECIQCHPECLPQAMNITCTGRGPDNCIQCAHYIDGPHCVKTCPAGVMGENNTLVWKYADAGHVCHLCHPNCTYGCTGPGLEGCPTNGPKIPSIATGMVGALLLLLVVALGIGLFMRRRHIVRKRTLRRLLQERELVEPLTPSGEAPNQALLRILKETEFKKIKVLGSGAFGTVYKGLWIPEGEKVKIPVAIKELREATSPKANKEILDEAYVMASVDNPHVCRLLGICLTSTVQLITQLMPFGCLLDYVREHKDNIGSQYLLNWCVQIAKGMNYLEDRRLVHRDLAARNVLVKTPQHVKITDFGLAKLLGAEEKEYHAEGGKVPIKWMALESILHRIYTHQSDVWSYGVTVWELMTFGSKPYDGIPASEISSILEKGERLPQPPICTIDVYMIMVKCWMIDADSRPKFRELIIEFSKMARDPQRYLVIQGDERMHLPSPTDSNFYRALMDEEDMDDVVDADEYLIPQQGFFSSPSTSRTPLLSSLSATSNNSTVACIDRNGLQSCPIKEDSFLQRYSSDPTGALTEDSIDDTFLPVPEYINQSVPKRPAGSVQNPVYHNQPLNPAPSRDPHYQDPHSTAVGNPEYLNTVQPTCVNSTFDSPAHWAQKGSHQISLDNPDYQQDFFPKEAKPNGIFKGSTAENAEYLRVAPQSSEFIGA

SMILES	inhibition [1]	inhibition [2]	inhibition [3]	inhibition [4]	inhibition [5]	inhibition [6]	inhibition [7]	inhibition [8]	inhibition [9]	inhibition [10]	inhibition [11]	inhibition [12]	inhibition [13]	inhibition [14]	inhibition [15]	inhibition at 0.05 µM [16]	inhibition [17]
CCN1CCN(Cc2ccc(NC(=O)c3ccc(C)c(Oc4ccnc5[nH]ccc45)c3)cc2C(F)(F)F)CC1	18%	-8.8%	56.6%	-0.4%	2.4%	-5.6%	-0.7%	-8.8%	19.5%	> 95%	91.8%	1.1%	6.4%	32.5%	-1.1%	18.9%	36.8%
CCN1CCN(Cc2ccc(NC(=O)c3ccc(C)c(/C=C/c4cnc5[nH]ccc5c4OC)c3)cc2C(F)(F)F)CC1	16.9%	0.4%	21.3%	2.8%	5%	13.8%	9.1%	12.1%	11.6%	> 95%	31.9%	-6.1%	3.1%	14.1%	-7.3%	-14.4%	51.6%
